The record followed here is ChEMBL document CHEMBL4130635, “2,4-Diaminoquinazolines as Dual Toll-like Receptor (TLR) 7/8 Modulators for the Treatment of Hepatitis B Virus” (J Med Chem, 2018).

Molecules are shown by their SMILES. A value given as a limit tells only on which side of the number the result lay.

The nature of series [1]: Intrinsic clearance in human liver microsomes assessed per mg protein at 1 uM up to 60 mins. The note with it: read-out: CLH. In kind it is ADME, microsome. (Microsomes from liver hold many membrane-bound enzymes, among them those of drug oxidation.)
Series [2] in a line: Stability in cynomolgus monkey hepatocytes assessed compound turnover at 1 uM after 60 mins. The note with it: read-out: Drug metabolism. The series is classed as ADME, cell-based, Macaca fascicularis, Hepatocyte.
The nature of series [3]: Protein binding in cynomolgus monkey plasma fraction at 5 uM after 4.5 hrs LC-MS/MS-based rapid equilibrium dialysis method. In kind it is ADME, cell-free, Macaca fascicularis. The note with it: read-out: PPB (converted).
A short description of series [4]: AUC in Sprague-Dawley rat at 10 mg/kg, po. The series is classed as ADME, organism-based. The note with it: in vivo. An outline of the steps: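 Male Sprague-Dawley rats were given 10 mg/kg orally as a solution. Compound was sampled from the portal vein, the systemic circulation and the liver.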
Series [5] is described as follows: Cmax in C57BL/6J mouse plasma at 30 mg/kg, po by LC-MS analysis. The arrangement: dose 30 mg/kg, route oral. In kind it is ADME, organism-based. An outline of the steps: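 Healthy C57BL/6 mice, groups of 15, given a single oral dose (0.3, 1, 3, 10 or 30 mg/kg) in 20% HP-β-CD. Blood drawn at 0.5 h. Three mice per group sacrificed at 0.5, 1, 2, 4 or 7 h, and compound in plasma and liver measured by LC−MS. Values rounded to whole numbers.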

Series [6] can be described thus: AUC (0 to last) in C57BL/6J mouse liver at 0.3 mg/kg, po by LC-MS analysis. In kind it is ADME, organism-based. The note with it: in vivo. An outline of the steps:
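Healthy C57BL/6 mice were dosed once by mouth at 0.3, 1, 3, 10 or 30 mg/kg in 20% HP-β-CD, in groups of 15 per dose. Three mice per group were sacrificed at 0.5, 1, 2, 4 or 7 h, and plasma and liver compound levels were measured by LC–MS. Values were rounded to whole numbers.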

For series [7], the system named is Plasma. Kind of series: Induction of IFNalpha levels in C57BL/6J mouse plasma at 30 mg/kg, po by ELISA. The series is classed as functional.
Series [8] relates to Liver. Kind of series: Induction of IFNalpha levels in C57BL/6J mouse liver at 1 mg/kg, po by ELISA (reference value: 30 pg/g). The series is classed as functional. A general note: ELISA stands for enzyme-linked immunosorbent assay.
Series [9] relates to Plasma. Kind of series: Upregulation of IP-10 mRNA expression levels in C57BL/6J mouse plasma at 30 mg/kg, po by RT-qPCR analysis (reference value: 1). In kind it is functional.
The subject of series [10] is Liver. In words: Upregulation of IP-10 mRNA expression levels in C57BL/6J mouse liver at 10 mg/kg, po by RT-qPCR analysis (reference value: 1). In kind it is functional. (In general: Real-time PCR tracks product formation cycle by cycle.)
The subject of series [11] is Plasma. Kind of series: Effect on cytokine profile in C57BL/6J mouse plasma assessed as IL-12p70 levels at 3 mg/kg, po by multiplex assay (reference value: 560 pg/ml). The series is classed as functional. The procedure, abridged:
(§1)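 Single oral gavage in 20% HP-β-CD to healthy C57BL/6 mice, groups of 15 at 0.3, 1, 3, 10 or 30 mg/kg. Three mice per group sacrificed at 0.5, 1, 2, 4 or 7 h. Plasma and liver cytokines by multiplex, maximum level reported, rounded to nearest multiple of 5.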

Series [12] concerns Liver. In words: Effect on cytokine profile in C57BL/6J mouse liver assessed as IL-12p70 levels at 1 mg/kg, po by multiplex assay (reference value: 5 pg/g). The series is classed as functional, organism-based. An outline of the steps: as §1
Series [13] deals with Plasma. Kind of series: Effect on cytokine profile in C57BL/6J mouse plasma assessed as IFNgamma levels at 0.3 mg/kg, po by multiplex assay. In kind it is functional, organism-based. An outline of the steps: as §1
The test system of series [14] is Plasma. In words: Proinflammatory activity in C57BL/6J mouse plasma assessed as TNFalpha levels at 0.3 mg/kg, po by multiplex assay (reference value: 70 pg/ml). In kind it is functional, organism-based.
Series [15] deals with Plasma. Kind of series: Anti-inflammatory activity in C57BL/6J mouse plasma assessed as IL-10 levels at 10 mg/kg, po by multiplex assay (reference value: 120 pg/ml). The series is classed as functional. An outline of the steps: as §1
The subject of series [16] is Cynomolgus monkey. In words: Induction of IFNalpha levels in cynomolgus monkey plasma at 9 mg/kg, po after 24 hrs by ELISA. The series is classed as functional, Macaca fascicularis. An outline of the steps:
(§2)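 Healthy cynomolgus monkeys given single oral doses of 1, 3, 9 and 30 mg/kg, with a 2-week wash-out planned between doses. Systemic cytokine levels in plasma were sampled at 0.5, 1, 2, 4, 9 and 24 h postdose.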

In series [17] the test system is Cynomolgus monkey. Kind of series: Effect on cytokine profile in cynomolgus monkey plasma assessed as IL-12P70 levels at 9 mg/kg, po after 24 hrs by Luminex assay (reference value: 2.17 pg/ml). In kind it is functional, Macaca fascicularis. An outline of the steps: as §2
The test system of series [18] is Cynomolgus monkey. In words: Activation of monocytes in cynomolgus monkey plasma assessed as upregulation of MCP1 levels at 30 mg/kg, po after 24 hrs by Luminex assay (reference value: 385 pg/ml). The series is classed as functional, Macaca fascicularis.
Series [19] concerns Cynomolgus monkey. In words: Induction of G-CSF in cynomolgus monkey plasma at 9 mg/kg, po after 24 hrs by Luminex assay (reference value: 85 pg/ml). The series is classed as functional, Macaca fascicularis. An outline of the steps:
as §2

For `CCC[C@@H](CCO)Nc1nc(N)nc2c(F)cccc12`, the microsomal CLint at 1 µM in series [1] worked out at 8 µL/min/mg. Moreover, in series [2], the metabolised at 1 h, 1 µM came out at 98%. Also, in series [3], the fraction unbound at 4.5 h, 5 µM was 0.46. This compound also registered an AUC in series [4] of 49 ng·h/mL. This compound also came in with a Cmax in series [5] of 813 ng/mL. Besides, the AUClast in series [6] stood at 25 ng·h/g. For the same compound, the Activity in the series with Plasma [7] was 1930 pg/mL; in the series on Liver [8], 215 pg/g; with Plasma [11], 330 pg/mL; with Liver [12] it was “Below limit of detection”; with Plasma [13], “Below limit of detection”; in the series on Plasma [14], “Below limit of detection”. In addition, the Activity in the series with Plasma [15] was 29450 pg/mL; in the series with Cynomolgus monkey [16], above 51200 pg/mL; with Cynomolgus monkey [17] it was 3.8 pg/mL; in the series with Cynomolgus monkey [18], above 10000 pg/mL; with Cynomolgus monkey [19], 825 pg/mL. The “fold change (FC)” value was determined as 1100 in the series on Plasma [9] and 800 in the series on Liver [10].

A word on the AUC: it is the area under the concentration-time curve, a measure of exposure. By Cmax is commonly meant the maximum level reached in the sampled fluid or tissue.
